# Active and inactive are the calls of the source. No cut-off for these calls is given here.
# Assays:
# Format in all cases: functional
# [1] = test system: Escherichia coli; test: Antibacterial activity against Escherichia coli MTCC 1652 at 2 mg/ml after 24 hrs by agar well diffusion method; settings: for zone of inhibition at 2000 µg/mL: MTCC 1652, 24 h, read-out: DIZ
# Method in brief: (§1)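 Cultures adjusted to 0.5 McFarland and left 15 min on agar for adsorption. 8 mm wells bored and loaded with compound at 2.0 mg/mL in DMSO. Incubated 37 °C for 24 h. Growth-inhibition zone diameter (mm) read with a zone scale and reported as the average. DMSO served as negative control and ciprofloxacin as positive control.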
# [2] = test system: Pseudomonas aeruginosa; test: Antibacterial activity against Pseudomonas aeruginosa MTCC 741 at 2 mg/ml after 24 hrs by agar well diffusion method; settings: for zone of inhibition at 2000 µg/mL: MTCC 741, 24 h, read-out: DIZ; method in brief: as §1
# [3] = test system: Aspergillus flavus; test: Antifungal activity against Aspergillus flavus assessed as inhibition of mycelial growth at 4 mg/ml after 7 days; settings: 168 h, read-out: GI
# Method in brief: (§2)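 Poisoned food method. Molds grown on Sabouraud dextrose agar at 25 °C for 7 days to provide inocula. Molten SDA (45 °C) dosed with compound at 4.0 mg/mL in DMSO, then solidified. 8 mm fungal plugs from colony margins placed centrally. Incubated 25 °C for 7 days, in triplicate. % mycelial growth inhibition calculated from colony diameters versus DMSO control. Fluconazole served as positive control.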
# [4] = test system: Staphylococcus aureus; test: Antibacterial activity against Staphylococcus aureus MTCC 96 at 2 mg/ml after 24 hrs by agar well diffusion method; settings: MTCC 96, 24 h, read-out: DIZ; method in brief: as §1
# [5] = test system: Staphylococcus aureus; test: Antibacterial activity against Staphylococcus aureus MTCC 96 after 24 hrs by agar well diffusion method; settings: MTCC 96, 24 h
# Method in brief: (§3)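 MIC by modified agar well diffusion. Two-fold serial dilutions (DMSO stock diluted in sterile distilled water), range 256 to 0.5, placed in wells in triplicate. Agar was pre-seeded with 100 standardized inoculum at 10⁶ cfu/mL. Incubated aerobically at 37 °C for 24 h. MIC taken as lowest concentration giving a clear zone, i.e. complete growth inhibition.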
# [6] = test system: Bacillus subtilis; test: Antibacterial activity against Bacillus subtilis MTCC 121 after 24 hrs by agar well diffusion method; settings: MTCC 121, 24 h; method in brief: as §3
# [7] = test system: Aspergillus niger; test: Antifungal activity against Aspergillus niger assessed as inhibition of mycelial growth at 4 mg/ml after 7 days; settings: 168 h, read-out: GI; method in brief: as §2
# [8] = test system: Bacillus subtilis; test: Antibacterial activity against Bacillus subtilis MTCC 121 at 2 mg/ml after 24 hrs by agar well diffusion method; settings: MTCC 121, 24 h, read-out: DIZ; method in brief: as §1
# [9] = test system: Penicillium sp.; test: Antifungal activity against Penicillium sp. assessed as inhibition of mycelial growth at 4 mg/ml after 7 days; settings: 168 h, read-out: GI; method in brief: as §2
# [10] = test system: Pseudomonas aeruginosa; test: Antibacterial activity against Pseudomonas aeruginosa MTCC 741 after 24 hrs by agar well diffusion method; settings: MTCC 741, 24 h; method in brief: as §3
# [11] = test system: Escherichia coli; test: Antibacterial activity against Escherichia coli MTCC 1652 after 24 hrs by agar well diffusion method; settings: MTCC 1652, 24 h; method in brief: as §3
SMILES,diameter of the inhibition zone (DIZ) [1],diameter of the inhibition zone (DIZ) [2],inhibition of growth at 4000 µg/mL [3] [%],zone of inhibition at 2000 µg/mL [4] [mm],MIC [5] [µg/mL],MIC [6] [µg/mL],inhibition of growth at 4000 µg/mL [7] [%],zone of inhibition at 2000 µg/mL [8] [mm],inhibition of growth at 4000 µg/mL [9] [%],zone of inhibition at 2000 µg/mL [1] [mm],zone of inhibition at 2000 µg/mL [2] [mm],MIC [10] [µg/mL],MIC [11] [µg/mL]
c1ccc2c3nn4cnnc4sc-3cc2c1,inactive,inactive,50,14.3,256,128,53.3,16,51.1,,,,
CCc1nnc2sc3cc4c(C)cccc4c-3nn12,,,62.5,21.6,32,32,65.5,23,63.3,19.3,17.3,64,64
OC(Cn1cncn1)(Cn1cncn1)c1ccc(F)cc1F [FLUCONAZOLE],,,77.7,,,,81.1,,83.3,,,,
c1ccc2c(c1)CC1Sc3nncn3N=C21 (stereo not drawn),inactive,inactive,52.5,15.3,128,128,51.1,17.6,51.1,,,,
CCc1nnc2n1N=C1c3cccc(C)c3CC1S2 (stereo not drawn),,,63.3,26.6,8,4,64.4,28,65.5,21,19.3,32,32
Cc1cccc2c3nn4c(C)nnc4sc-3cc12,,,50,20.3,64,64,53.3,18.6,51.1,18.6,15.6,128,64
CCc1nnc2n1N=C1c3ccccc3CC1S2 (stereo not drawn),,,55.5,25.3,16,32,58.8,21.6,57.7,18.3,16,128,64
Cc1cccc2c3nn4c(C(C)C)nnc4sc-3cc12,,,61.1,17.6,128,64,65.5,19.3,63.3,15,14.6,256,128
CCCc1nnc2sc3cc4c(C)cccc4c-3nn12,,,65.5,16.3,128,64,68.8,18.6,65.5,15.6,14.3,256,128
CCCc1nnc2n1N=C1c3cccc(C)c3CC1S2 (stereo not drawn),,,55.5,25.3,16,32,58.8,21.6,61.1,19.3,17.6,64,64
CCCc1nnc2n1N=C1c3ccccc3CC1S2 (stereo not drawn),,,52.5,27.3,8,16,55.5,25,53.3,19.3,18.6,64,64
CC(C)c1nnc2n1N=C1c3ccccc3CC1S2 (stereo not drawn),,,51.1,28.6,4,16,53.3,24.6,51.1,20.6,19.3,32,64
Cc1cccc2c1CC1Sc3nnc(C(C)C)n3N=C21 (stereo not drawn),,,61.1,28.6,4,8,63.3,27,65.5,21.6,20.3,32,32
c1ccc(-c2nnc3sc4cc5ccccc5c-4nn23)cc1,inactive,inactive,48.8,14.6,256,256,45.5,15,51.1,,,,
CCc1nnc2sc3cc4ccccc4c-3nn12,inactive,inactive,45.5,16.3,128,128,48.8,17.6,50,,,,
O=C(O)c1cn(C2CC2)c2cc(N3CCNCC3)c(F)cc2c1=O [CIPROFLOXACIN],,,,26.6,5,5,,24,,,22,5,5
Cc1nnc2n1N=C1c3ccccc3CC1S2 (stereo not drawn),inactive,inactive,51.1,14.6,256,128,53.3,16.3,55.5,,,,
CC(C)c1nnc2sc3cc4ccccc4c-3nn12,inactive,inactive,50,15.6,128,128,48.8,17.3,44.4,,,,
Cc1nnc2sc3cc4ccccc4c-3nn12,inactive,inactive,48.8,14.6,256,256,50,15.3,52.5,,,,
